Published values pooled from the literature.
Compare with care: the assays were run in different laboratories. pEC50, pIC50, pKd, pKi: −log10 of the molar value.
Mc1r: Melanocyte-stimulating hormone receptor (Mc1r, Mus musculus, UniProt Q01727)
PSMB8: Proteasome subunit beta type-8 (PSMB8, Homo sapiens, UniProt P28062)

Compound	target	effect on	action	method	setting	endpoint	result
CSCC[C@H](NC(=O)[C@@H](NC(=O)[C@@H](N)Cc1ccc(O)cc1)C(C)C)C(=O)NCC(=O)N[C@@H](Cc1c[nH]cn1)C(=O)N[C@@H](Cc1ccccc1)C(=O)N[C@@H](CCCNC(=N)N)C(=O)N[C@@H](Cc1c[nH]c2ccccc12)C(=O)N[C@@H](CC(=O)O)C(=O)O	Mc1r	reporter gene	agonist			pEC50	6.37
CN1CCN(c2ccc(Nc3ncc4cc(C#N)c(=O)n(C5CCCC5)c4n3)cc2)CC1	Ephrin type-A receptor 1 (EPHA1, Homo sapiens, UniProt P21709)	enzyme activity	inhibitor			pIC50	7.24
CCOc1ccc2c(-c3cc(C)nc(Nc4cc(OC)cc(C(F)(F)F)c4)n3)cnn2n1	Dual specificity tyrosine-phosphorylation-regulated kinase 1A (DYRK1A, Homo sapiens, UniProt Q13627)	enzyme activity	inhibitor			pIC50	< 5.00
Cc1ncc(C(=O)N[C@@H](CC2CCCCC2)C(=O)N[C@@H](CC2CCCCC2)C(=O)N[C@H](/C=C/S(C)(=O)=O)Cc2ccc(CN)cc2)s1	PSMB8	enzyme activity	inhibitor		lysate	pIC50	< 5.00
CSCC[C@H](NC(=O)[C@@H](NC(=O)[C@@H](N)Cc1ccc(O)cc1)C(C)C)C(=O)NCC(=O)N[C@@H](Cc1c[nH]cn1)C(=O)N[C@@H](Cc1ccccc1)C(=O)N[C@@H](CCCNC(=N)N)C(=O)N[C@@H](Cc1c[nH]c2ccccc12)C(=O)O	Mc1r	reporter gene	agonist			pEC50	5.54
Cc1ncc(C(=O)N[C@@H](CC2CCC3CCCCC3C2)C(=O)N[C@@H](CC(C)C)C(=O)N[C@H](/C=C/S(C)(=O)=O)Cc2ccc(CN)cc2)s1 (stereo partly shown)	PSMB8	enzyme activity	inhibitor		lysate	pIC50	< 5.00
CCCCN1CCC(COC(=O)c2ccc(N)c(OCF)c2)CC1	Muscarinic acetylcholine receptor M3 (CHRM3, Homo sapiens, UniProt P20309)	cell-free assay		radioligand		pKi	5.86
CC(C)C[C@H](NC(=O)CN1CCOCC1)C(=O)N[C@@H](CC(C)C)C(=O)N[C@H](/C=C/S(C)(=O)=O)Cc1ccc(CN)cc1	PSMB8	enzyme activity	inhibitor		lysate	pIC50	< 5.00
CC[C@H](C)[C@H](NC(=O)[C@H](CO)NC(=O)[C@H](Cc1ccc(O)cc1)NC(=O)[C@H](CC(=O)O)NC(=O)[C@H](CO)NC(=O)[C@@H](NC(=O)[C@H](Cc1ccccc1)NC(=O)[C@@H](NC(=O)CNC(=O)[C@H](CCC(=O)O)NC(=O)[C@H](C)NC(=O)[C@@H](N)Cc1ccc(O)cc1)[C@@H](C)O)[C@@H](C)CC)C(=O)N[C@@H](C)C(=O)N[C@@H](CCSC)C(=O)N[C@@H](CC(=O)O)C(=O)N[C@@H](CCCCN)C(=O)N[C@H](C(=O)N[C@@H](Cc1c[nH]cn1)C(=O)N[C@@H](CCC(N)=O)C(=O)N[C@@H](CCC(N)=O)C(=O)N[C@@H](CC(=O)O)C(=O)N[C@@H](Cc1ccccc1)C(=O)N[C@H](C(=O)N[C@@H](CC(N)=O)C(=O)N[C@@H](Cc1c[nH]c2ccccc12)C(=O)N[C@@H](CC(C)C)C(=O)N[C@@H](CC(C)C)C(=O)N[C@@H](C)C(=O)N[C@@H](CCC(N)=O)C(=O)N[C@@H](CCCCN)C(=O)NCC(=O)N[C@@H](CCCCN)C(=O)N[C@@H](CCCCN)C(=O)N[C@@H](CC(N)=O)C(=O)N[C@@H](CC(=O)O)C(=O)N[C@@H](Cc1c[nH]c2ccccc12)C(=O)N[C@@H](CCCCN)C(=O)N[C@@H](Cc1c[nH]cn1)C(=O)N[C@@H](CC(N)=O)C(=O)N[C@H](C(=O)N[C@H](C(=O)N[C@@H](CCC(N)=O)C(=O)O)[C@@H](C)O)[C@@H](C)CC)C(C)C)[C@@H](C)CC	Glucagon receptor (GCGR, Homo sapiens, UniProt P47871)	reporter gene	agonist	luciferase		pEC50	6.30
N=C(N)NCCC[C@H](N)C(=O)N[C@@H](Cc1ccccc1)C(=O)NCC(=O)O	Mc1r	reporter gene	agonist			pEC50	< 4.00
Cc1ncc(C(=O)N[C@@H](CCC2CCCCC2)C(=O)N[C@@H](CC(C)C)C(=O)N[C@H](/C=C/S(C)(=O)=O)Cc2ccc(CN)cc2)s1	PSMB8	enzyme activity	inhibitor		lysate	pIC50	6.39
N=C(N)NCCC[C@H](NC(=O)[C@H](CC(=O)O)NC(=O)[C@@H](N)Cc1c[nH]c2ccccc12)C(=O)N[C@@H](Cc1ccccc1)C(=O)NCC(=O)O	Mc1r	reporter gene	agonist			pEC50	< 4.00
CC1=C(/C=C/C(C)=C/C=C/C(C)=C/C=O)C(C)(C)CCC1	Cellular retinoic acid-binding protein 2 (CRABP2, Homo sapiens, UniProt P29373, R133K/Y135F)	binding		fluorescence		pKd	6.92
